According to ChEMBL document CHEMBL1671867, “Novel polymyxin derivatives carrying only three positive charges are effective antibacterial agents” (Antimicrob Agents Chemother, 2008):
Converted amounts (≈) assume the structure as drawn.

Experiments:
Escherichia coli [1] = assay: Antibacterial activity against 5 x 10^5 CFU/ml Escherichia coli ATCC […] by Etest method by Etest in presence of 8 ug/ml NAB7061; format: functional
Klebsiella pneumoniae [2] = assay: Antibacterial activity against Klebsiella pneumoniae ATCC 13883 by Etest method in presence of NAB7061; format: functional
In short: (§1)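 MICs of the antibiotic taken from E-strips on Mueller-Hinton agar, run both with and without peptide. […] Inoculum was prepared per the strip manufacturer, matching CLSI M2-A9.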

Pseudomonas aeruginosa [3] = assay: Antibacterial activity against Pseudomonas aeruginosa ATCC 27853 by Etest method in presence of 4 ug/ml NAB7075; format: functional
Acinetobacter baumannii [4] = assay: Antibacterial activity against Acinetobacter baumannii ATCC 19606 by Etest method; format: functional
Escherichia coli [5] = assay: Antibacterial activity against Escherichia coli IH3080 by Etest method in presence of 2 ug/ml NAB7062; format: functional
Escherichia coli [6] = assay: microbe, parasite or virus in culture; settings: ATCC 25992
Serratia marcescens = assay: Antibacterial activity against Serratia marcescens ATCC 8100 by Etest method in presence of 4 ug/ml NAB7072; format: functional
Enterobacter cloacae [7] = assay: Antibacterial activity against Enterobacter cloacae CCUG52947 by Etest method in presence of 4 ug/ml NAB7067; format: functional
Enterobacter cloacae [8] = assay: Antibacterial activity against Enterobacter cloacae ATCC 23355 […] by Etest method in presence of 1 ug/ml NAB7061; format: functional
Klebsiella pneumoniae [9] = assay: Antibacterial activity against Klebsiella pneumoniae CCUG45421 by Etest method in presence of 4 ug/ml NAB7063; format: functional
Enterobacter cloacae [10] = assay: Antibacterial activity against Enterobacter cloacae ATCC 23355 by Etest method; format: functional
In short: (§2)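 E-strip MIC on Mueller-Hinton agar without added peptide; inoculum per manufacturer, matching CLSI M2-A9.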

Escherichia coli [11] = assay: microbe, parasite or virus in culture; settings: ATCC 25992; remark: listed apart in the source
Escherichia coli [12] = assay: Antibacterial activity against Escherichia coli IH3080 by Etest method in presence of 1 ug/ml NAB7061; format: functional
Escherichia coli [13] = assay: Antibacterial activity against 5 x 10^5 CFU/ml Escherichia coli ATCC 25992 in presence of 2 ug/ml NAB7061 by Checkerboard method; format: functional
Klebsiella pneumoniae [14] = assay: Antibacterial activity against Klebsiella pneumoniae ATCC 13883 by Etest method; format: functional; in short: as §1
Pseudomonas aeruginosa [15] = assay: Antibacterial activity against Pseudomonas aeruginosa ATCC 27853by Etest method in presence of 0.5 ug/ml NAB739; format: functional; in short: as §1
Proteus mirabilis = assay: Antibacterial activity against Proteus mirabilis ATCC 29906 by Etest method in presence of 4 ug/ml NAB7073; format: functional
Escherichia coli [16] = assay: Antibacterial activity against Escherichia coli IH3080 by Etest method in presence of 4 ug/ml NAB7064; format: functional
Escherichia coli [17] = assay: microbe, parasite or virus in culture; settings: ATCC 25992; remark: listed apart in the source
Acinetobacter baumannii [18] = assay: Antibacterial activity against Acinetobacter baumannii ATCC 19606 by Etest method in presence of NAB739; format: functional
Escherichia coli [19] = assay: Antibacterial activity against Escherichia coli IH3080 by Etest method; format: functional; in short: as §2
Escherichia coli [20] = assay: Antibacterial activity against Escherichia coli ATCC […] by Etest method in presence of 2 ug/ml NAB7062; format: functional
Proteus vulgaris = assay: Antibacterial activity against Proteus vulgaris ATCC 13315 by Etest method in presence of 4 ug/ml NAB7074; format: functional
Klebsiella pneumoniae [21] = assay: Antibacterial activity against Klebsiella pneumoniae ATCC 13883 by Etest method in presence of 2 ug/ml NAB7061; format: functional; in short: as §1
Escherichia coli [22] = assay: Antibacterial activity against Escherichia coli ATCC […] by Etest method in presence of 1 ug/ml NAB7061; format: functional
Escherichia coli [23] = assay: Antibacterial activity against Escherichia coli NCTC13353 by Etest method in presence of 4 ug/ml NAB7062; format: functional
Acinetobacter baumannii [24] = assay: Antibacterial activity against Acinetobacter baumannii F264 by Etest method in presence of […] NAB739; format: functional
Escherichia coli [25] = assay: Antibacterial activity against 5 x 10^5 CFU/ml Escherichia coli ATCC […] by Etest method by Etest in presence of 2 ug/ml NAB7061; format: functional
Pseudomonas aeruginosa [26] = assay: Antibacterial activity against Pseudomonas aeruginosa ATCC 27853by Etest method in presence of 1 ug/ml NAB739; format: functional; in short: as §1
Escherichia coli [27] = assay: Antibacterial activity against 5 x 10^5 CFU/ml Escherichia coli ATCC […] by Etest method by Etest in presence of 4 ug/ml NAB7061; format: functional
In short: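 Antibiotic MICs were read from E-strips on Mueller-Hinton agar containing the peptide at 1 to 16 μg/ml in twofold steps, or at a single 4 μg/ml, and on agar without peptide. The inoculum was prepared per the strip maker's instructions and matched CLSI M2-A9. Values come from two independent determinations.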

Acinetobacter baumannii [28] = assay: Antibacterial activity against Acinetobacter baumannii ATCC 19606 by Etest method in presence of 0.5 ug/ml NAB739; format: functional
Pseudomonas aeruginosa [29] = assay: Antibacterial activity against Pseudomonas aeruginosa ATCC 27853by Etest method in presence of […] NAB739; format: functional
Acinetobacter baumannii [30] = assay: Antibacterial activity against Acinetobacter baumannii F264 by Etest method in presence of 1 ug/ml NAB739; format: functional
Klebsiella oxytoca = assay: Antibacterial activity against Klebsiella oxytoca CCUG51683 by Etest method in presence of 4 ug/ml NAB7066; format: functional
Escherichia coli [31] = assay: Antibacterial activity against Escherichia coli by Etest method in presence of 4 ug/ml NAB7061; format: functional
Escherichia coli [32] = assay: Antibacterial activity against Escherichia coli IH3080 by Etest method in presence of NAB7061; format: functional
Pseudomonas aeruginosa [33] = assay: Antibacterial activity against Pseudomonas aeruginosa ATCC 27853by Etest method; format: functional; in short: as §1
Klebsiella pneumoniae [34] = assay: Antibacterial activity against Klebsiella pneumoniae ATCC 13883 by Etest method in presence of 1 ug/ml NAB7061; format: functional; in short: as §1
Escherichia coli [35] = assay: Antibacterial activity against 5 x 10^5 CFU/ml Escherichia coli ATCC […] by Etest method by Etest in presence of 1 ug/ml NAB7061; format: functional
Acinetobacter baumannii [36] = assay: Antibacterial activity against Acinetobacter baumannii F264 by Etest method; format: functional; in short: as §2
Acinetobacter baumannii [37] = assay: Antibacterial activity against Acinetobacter baumannii by Etest method in presence of 4 ug/ml NAB7071; format: functional
Escherichia coli [38] = assay: Antibacterial activity against Escherichia coli ATCC 25992 by Etest method; format: functional; in short: as §2
Escherichia coli [39] = assay: Antibacterial activity against Escherichia coli ATCC […] by Etest method in presence of NAB7061; format: functional
Pseudomonas aeruginosa [40] = assay: Antibacterial activity against Pseudomonas aeruginosa ATCC 27853by Etest method in presence of 2 ug/ml NAB739; format: functional
Escherichia coli [41] = assay: microbe, parasite or virus in culture; settings: ATCC 25992; remark: listed apart in the source

## CO[C@H]1/C=C/O[C@@]2(C)Oc3c(C)c(O)c4c(O)c(c(/C=N/N5CCN(C)CC5)c(O)c4c3C2=O)NC(=O)/C(C)=C\C=C\[C@H](C)[C@H](O)[C@@H](C)[C@@H](O)[C@@H](C)[C@H](OC(C)=O)[C@@H]1C [RIFAMPIN]
Escherichia coli [1]
  MIC: 0.006 µg/mL
Klebsiella pneumoniae [2]
  MIC: ≤ 0.073 µg/mL
Pseudomonas aeruginosa [3]
  MIC: 12 µg/mL
Acinetobacter baumannii [4]
  MIC: 4 µg/mL (≈ 4.86 µM)
Escherichia coli [5]
  MIC: 0.19 µg/mL
Escherichia coli [6]
  MIC: 8 µg/mL (≈ 9.72 µM)
Serratia marcescens
  MIC: 16 µg/mL
Enterobacter cloacae [7]
  MIC: 0.032 µg/mL
Enterobacter cloacae [8]
  MIC: 8 µg/mL
Klebsiella pneumoniae [9]
  MIC: 2 µg/mL
Enterobacter cloacae [10]
  MIC: 12 µg/mL (≈ 14.6 µM)
Escherichia coli [11]
  MIC: 8 µg/mL (≈ 9.72 µM)
Escherichia coli [12]
  MIC: 0.25 µg/mL
Escherichia coli [13]
  MIC: 0.5 µg/mL
Klebsiella pneumoniae [14]
  MIC: > 16 µg/mL
Pseudomonas aeruginosa [15]
  MIC: 32 µg/mL
Proteus mirabilis
  MIC: 1 µg/mL
Escherichia coli [16]
  MIC: 0.023 µg/mL
Escherichia coli [17]
  MIC: 8 µg/mL (≈ 9.72 µM)
Acinetobacter baumannii [18]
  fractional inhibitory concentration index (FICI): 0.126
Escherichia coli [19]
  MIC: 8 µg/mL (≈ 9.72 µM)
Escherichia coli [20]
  MIC: 0.064 µg/mL
Proteus vulgaris
  MIC: 1 µg/mL
Klebsiella pneumoniae [21]
  MIC: 0.25 µg/mL
Escherichia coli [22]
  MIC: 0.19 µg/mL
Escherichia coli [23]
  MIC: 0.064 µg/mL
Acinetobacter baumannii [24]
  MIC: 0.38 µg/mL
Escherichia coli [25]
  MIC: 0.064 µg/mL
Pseudomonas aeruginosa [26]
  MIC: 16 µg/mL
Escherichia coli [27]
  MIC: 0.016 µg/mL
Acinetobacter baumannii [28]
  MIC: 0.047 µg/mL
Pseudomonas aeruginosa [29]
  MIC: 32 µg/mL
Acinetobacter baumannii [30]
  MIC: 0.016 µg/mL
Klebsiella oxytoca
  MIC: 0.012 µg/mL
Escherichia coli [31]
  MIC: 0.016 µg/mL
Escherichia coli [32]
  MIC: ≤ 0.055 µg/mL
Pseudomonas aeruginosa [33]
  MIC: 32 µg/mL (≈ 38.9 µM)
Klebsiella pneumoniae [34]
  MIC: 1.5 µg/mL
Escherichia coli [35]
  MIC: 0.19 µg/mL
Acinetobacter baumannii [36]
  MIC: 12 µg/mL (≈ 14.6 µM)
Acinetobacter baumannii [37]
  MIC: 0.032 µg/mL
Escherichia coli [38]
  MIC: 8 µg/mL (≈ 9.72 µM)
Escherichia coli [39]
  fractional inhibitory concentration index (FICI): 0.071
Pseudomonas aeruginosa [40]
  MIC: 4 µg/mL
Escherichia coli [41]
  MIC: 8 µg/mL (≈ 9.72 µM)
